Laboratory results from ChEMBL document CHEMBL1139324, “Chemical modification and biological evaluation of new semisynthetic derivatives of 28,29-Didehydronystatin A1 (S44HP), a genetically engineered antifungal polyene macrolide antibiotic” (J Med Chem, 2009).
Converted amounts (≈) assume the structure as drawn.

What was measured:
[1] = tested on: Candida albicans; experiment: Antifungal activity against Candida albicans ATCC 14053 after 48 hrs by broth microdilution method; format: functional; conditions: ATCC 14053, 48 h
How it was run: (§1)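 Yeast susceptibility by broth microdilution per NCCLS M27-A in 96-well plates. MIC is the lowest concentration inhibiting growth. Where repeat runs fully coincided, a single value is reported.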

[2] = tested on: Fusarium oxysporum; experiment: Antifungal activity against Fusarium oxysporum VKM F-140 after 48 hrs by broth microdilution method; format: functional
How it was run: (§2)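 Susceptibility of filamentous fungi (molds) by broth microdilution per NCCLS M38-A in 96-well microplates. The MIC is read as the lowest inhibitory concentration. It is given as one number when replicate data fully agreed.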

[3] = tested on: Candida albicans; experiment: Antifungal activity against Candida albicans ATCC 10231after 48 hrs by broth microdilution method; format: functional; conditions: ATCC 10231, 48 h
[4] = tested on: Vanrija humicola; experiment: Antifungal activity against Cryptococcus humicolus ATCC 9949 after 48 hrs by broth microdilution method; format: functional; conditions: ATCC 9949, 48 h; how it was run: as §1
[5] = Toxicity against human erythrocytes assessed as hemolytic activity at 5 ug/ml; format: cell-based, Erythrocyte; conditions: read-out: Activity
How it was run: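 Lysis of erythrocytes in defibrinated human blood was measured under buffered conditions with compound at 5 µg/mL. Percent hemolysis is the mean of blood samples from two donors.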

[6] = Toxicity in Candida albicans ATCC 14053 infected iv dosed (C57BL/6xDBA/2)F1 B6D2F1 mouse; format: organism-based; conditions: in vivo
[7] = tested on: Aspergillus niger; experiment: Antifungal activity against Aspergillus niger ATCC 16404 after 48 hrs by broth microdilution method; format: functional; conditions: ATCC 16404, 48 h; how it was run: as §2

Row | Structure (SMILES) | MIC [1] | MIC [2] | MIC50 [3] | MIC90 [3] | MIC [4] | hemolysis at 5 ug/ml [5] | LD50 [6] | MTD [6] | MIC [7]
1 | C[C@@H]1[C@H](O)[C@@H](C)/C=C/C=C/C=C/C=C/C=C/C=C/C=C/[C@H](O[C@@H]2O[C@H](C)[C@@H](O)[C@H](N)[C@@H]2O)C[C@@H]2O[C@](O)(C[C@@H](O)C[C@@H](O)[C@H](O)CC[C@@H](O)C[C@@H](O)CC(=O)O[C@H]1C)C[C@H](O)[C@H]2C(=O)O [AMPHOTERICIN B] | 1 µg/mL (≈ 1.08 µM) | 4 µg/mL (≈ 4.33 µM) | 0.11 µg/mL (≈ 0.119 µM) | 0.36 µg/mL (≈ 0.39 µM) | 1 µg/mL (≈ 1.08 µM) | 30% | 2.8 mg/kg | 2.01 mg/kg | 1 µg/mL (≈ 1.08 µM)
2 | C[C@@H]1[C@H](O)[C@@H](C)/C=C/C=C/C=C/C=C/C=C/C=C/C=C/[C@H](O[C@H]2O[C@@H](C)[C@H](O)[C@@H](N)[C@H]2O)C[C@@H]2O[C@](O)(C[C@@H](O)[C@H](O)CC[C@@H](O)C[C@@H](O)C[C@@H](O)CC(=O)O[C@H]1C)C[C@H](O)[C@H]2C(=O)NCCCN(C)C | 1 µg/mL (≈ 0.992 µM) | 2 µg/mL (≈ 1.98 µM) | 0.08 µg/mL (≈ 0.0793 µM) | 0.3 µg/mL (≈ 0.298 µM) | 1 µg/mL (≈ 0.992 µM) | 2% | 16.4 mg/kg | 11.9 mg/kg | 2 µg/mL (≈ 1.98 µM)
3 | C[C@@H]1[C@H](O)[C@@H](C)/C=C/C=C/C=C/C=C/C=C/C=C/C=C/[C@H](O[C@H]2O[C@@H](C)[C@H](O)[C@@H](N)[C@H]2O)C[C@@H]2O[C@](O)(C[C@@H](O)[C@H](O)CC[C@@H](O)C[C@@H](O)C[C@@H](O)CC(=O)O[C@H]1C)C[C@H](O)[C@H]2C(=O)N1CCN(CCO)CC1 | 1 µg/mL (≈ 0.965 µM) | 4 µg/mL (≈ 3.86 µM) | 0.13 µg/mL (≈ 0.125 µM) | 0.52 µg/mL (≈ 0.502 µM) | 2 µg/mL (≈ 1.93 µM) | 2% | – | – | 2 µg/mL (≈ 1.93 µM)
4 | C[C@@H]1[C@H](O)[C@@H](C)/C=C/C=C/C=C/C=C/C=C/C=C/C=C/[C@H](O[C@H]2O[C@@H](C)[C@H](O)[C@@H](N)[C@H]2O)C[C@@H]2O[C@](O)(C[C@@H](O)[C@H](O)CC[C@@H](O)C[C@@H](O)C[C@@H](O)CC(=O)O[C@H]1C)C[C@H](O)[C@H]2C(=O)NCCCO | 1 µg/mL (≈ 1.02 µM) | 2 µg/mL (≈ 2.04 µM) | 0.09 µg/mL (≈ 0.0917 µM) | 0.27 µg/mL (≈ 0.275 µM) | 1 µg/mL (≈ 1.02 µM) | 4% | – | – | 2 µg/mL (≈ 2.04 µM)
5 | C[C@@H]1[C@H](O)[C@@H](C)/C=C/C=C/C=C/C=C/C=C/C=C/C=C/[C@H](O[C@H]2O[C@@H](C)[C@H](O)[C@@H](N)[C@H]2O)C[C@@H]2O[C@](O)(C[C@@H](O)[C@H](O)CC[C@@H](O)C[C@@H](O)C[C@@H](O)CC(=O)O[C@H]1C)C[C@H](O)[C@H]2C(=O)O | 1 µg/mL (≈ 1.08 µM) | 4 µg/mL (≈ 4.33 µM) | 0.12 µg/mL (≈ 0.13 µM) | 0.4 µg/mL (≈ 0.433 µM) | 1 µg/mL (≈ 1.08 µM) | 41% | 2.2 mg/kg | 0.64 mg/kg | 1 µg/mL (≈ 1.08 µM)
